Source: ChEMBL document CHEMBL6103596, “Design, Synthesis, and Biological Evaluation of BODIPY-Caged Resiquimod as a Dual-Acting Phototherapeutic” (J Med Chem, 2025)
Calls of active or inactive are those of the source. The calls are words filed in the database; no cut-off is given here.

Legend:
[1] = Photosensitizing ability of the compound assessed as singlet oxygen quantum yield under 600nm monochromatic light irradiation by DPBF based assay relative to control; type: functional
Method in brief: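 Singlet oxygen generation followed by the decrease in DPBF absorbance under irradiation. DPBF (20–25 μm) used at 5–10-fold excess over compound (2.5–5 μm).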

[2] = Induction of superoxide anion radical assessed as DMPO-O2 radical adduct formation under light irradiation measured after 10 mins by ESR spectra analysis; type: functional
Method in brief: (§1)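 ESR spectra recorded with DMPO as spin trap to detect superoxide and/or hydroxyl radical adducts, before and after 10 min irradiation of compound.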

AD293 [3] = test: Effect on morphological changes in human AD293 cells stable expressing TLR7 at 10 uM pretreated with N-Acetylcysteine for 30 mins followed by compound addition and measured after 30 mins under LED light irradiation at 650 nm by microscopic analysis; type: functional, cell-based
Method in brief: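 TLR7-stable AD293 cells seeded at 20,000/well. After 24 h, medium switched to Opti-MEM. 1 h later, 10 mM N-acetyl-cysteine added. 30 min after that, cells given 10 μM compound and exposed to 650 nm LED for 30 min, or shielded from light as control. Cells observed by microscope 24 h after drug treatment.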

[4] = Induction of hydroxyl radical assessed as DMPO-OH radical adduct formation under dark condition measured after 10 mins by ESR spectra analysis; type: functional; method in brief: as §1
RAW264.7 [5] = test: Effect on TNF-alpha mRNA expression in mouse RAW264.7 cells at 100 nM preincubated with NAC followed by compound addition and measured after 30 mins under 650nm LED light irradiation by real-time PCR analysis; type: functional, cell-based
Method in brief: (§2)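 RAW264.7 cells seeded at 0.3 million per 35 mm dish. Next day, pretreated with 10 mM N-acetyl-cysteine for 30 min, then given 100 nM compound and 650 nm LED light for 30 min. Total RNA taken 24 h later and reverse transcribed with random primers. SYBR real-time PCR run for 40 cycles (95/60/72 °C). Quantities calculated by the Ct method. Results given as fold change, means ± SD.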

RAW264.7 [6] = test: Effect on iNOS mRNA expression in mouse RAW264.7 cells at 100 nM preincubated with NAC followed by compound addition and measured after 30 mins under 650nm LED light irradiation by real-time PCR analysis; type: functional, cell-based; method in brief: as §2
AD293 [7] = test: Cytotoxicity against human AD293 cells assessed as cell viability at 0.1 to 10 uM incubated for 24 hrs by MTT assay; type: toxicity, cell-based; conditions: ad293, 24 h, dose 0.1-10 µM
Method in brief: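 AD293 cells seeded at 4 × 10^4 cells/well in DMEM with 10% FBS. Next day, compound (100 nM, 1 μM, 10 μM) or vehicle added in serum-free DMEM for 24 h, no irradiation. MTT (5 mg/mL reagent) added for 3 h at 37 °C, formazan dissolved in DMSO, absorbance read at 590 nm. Triplicate wells, four independent experiments.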

[8] = Induction of hydroxyl radical assessed as DMPO-OH radical adduct formation under light irradiation measured after 10 mins by ESR spectra analysis; type: functional; method in brief: as §1
[9] = Drug uptake in human AD293 cells assessed as increase in red fluorescence at 10 uM measured after 40 mins by fluorescence imaging based analysis; type: ADME, cell-based; conditions: ad293, 40 min
[10] = Induction of superoxide anion radical assessed as DMPO-O2 radical adduct formation under dark condition measured after 10 mins by ESR spectra analysis; type: functional; method in brief: as §1
AD293 [11] = test: Effect on morphological changes in human AD293 cells at 10 uM; type: functional, cell-based
Method in brief: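 AD293 cells treated with 10 μM compound, followed by LED irradiation or kept unirradiated, then morphology examined by microscopy.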

[12] = Drug uptake in human A549 cells assessed as increase in intracellular fluorescence at 1 uM measured after 40 mins by confocal microscopic analysis; type: ADME, cell-based; conditions: a549, 40 min
Method in brief: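 A549 cells treated with 1 μM compound. Intracellular fluorescence imaged by confocal microscopy (640 nm laser excitation, 650–750 nm band-pass) at 0 and 40 min after treatment.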

[13] = biological target: T1, Toll-like receptor 7 (Homo sapiens) (UniProt Q9NYK1); test: Activation of TLR7 in human AD293 cells assessed as IkappaB-alpha degradation at 10 uM preincubated with NAC followed by compound addition and measured after 30 mins under 650nm red light irradiation by Western blot analysis; type: cell-based; conditions: filed as activator
T1 sequence (whole entry): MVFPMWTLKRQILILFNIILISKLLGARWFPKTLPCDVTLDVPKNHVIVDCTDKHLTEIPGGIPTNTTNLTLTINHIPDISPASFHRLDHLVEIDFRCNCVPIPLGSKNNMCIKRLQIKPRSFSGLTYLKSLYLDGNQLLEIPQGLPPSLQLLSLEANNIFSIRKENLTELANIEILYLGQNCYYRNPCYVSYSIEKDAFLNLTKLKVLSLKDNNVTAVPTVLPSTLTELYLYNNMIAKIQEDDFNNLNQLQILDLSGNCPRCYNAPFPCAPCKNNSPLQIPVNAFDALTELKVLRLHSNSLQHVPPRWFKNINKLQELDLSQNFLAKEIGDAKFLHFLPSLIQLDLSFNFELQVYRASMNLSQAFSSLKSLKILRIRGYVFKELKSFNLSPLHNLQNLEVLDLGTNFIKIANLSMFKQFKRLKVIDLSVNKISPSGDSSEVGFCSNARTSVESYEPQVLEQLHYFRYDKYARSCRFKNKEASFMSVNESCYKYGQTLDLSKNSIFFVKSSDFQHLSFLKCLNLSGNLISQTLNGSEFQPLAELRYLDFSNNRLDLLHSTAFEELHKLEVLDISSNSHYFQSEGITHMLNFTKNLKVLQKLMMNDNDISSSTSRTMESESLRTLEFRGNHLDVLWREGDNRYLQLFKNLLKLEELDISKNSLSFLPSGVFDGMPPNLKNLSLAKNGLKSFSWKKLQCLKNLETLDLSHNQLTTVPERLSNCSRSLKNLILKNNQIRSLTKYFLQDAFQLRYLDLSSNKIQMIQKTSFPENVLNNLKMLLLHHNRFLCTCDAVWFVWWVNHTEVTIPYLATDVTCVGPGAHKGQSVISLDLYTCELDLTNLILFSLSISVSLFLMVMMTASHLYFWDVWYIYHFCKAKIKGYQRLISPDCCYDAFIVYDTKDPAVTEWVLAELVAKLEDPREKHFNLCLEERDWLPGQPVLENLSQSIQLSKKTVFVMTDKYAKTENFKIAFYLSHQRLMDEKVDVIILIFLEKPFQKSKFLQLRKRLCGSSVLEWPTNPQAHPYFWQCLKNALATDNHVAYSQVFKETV
Method in brief: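 Stable TLR7-expressing AD293 line made by TLR7 plasmid transfection and hygromycin B selection (250 μg/mL, 10 days). Cells pretreated with N-acetyl-cysteine, then given 10 μM compound, with or without 30 min 650 nm red-light irradiation. Lysates run on 10% SDS-PAGE and blotted to PVDF. Total IκB probed (1:1000) with GAPDH loading control, ECL detection. Means of three experiments.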

[14] = Dark toxicity in human HaCaT cells assessed as cell viability at 10 uM under dark condition and measured after 72 hrs by CCK-8 method relative to control; type: cell-based; conditions: read-out: Activity
Method in brief: (§3)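 A549, HaCaT and HeLa cells seeded at 2 × 10^3 cells/well in phenol red-free DMEM with 10% FBS. After 24 h, medium replaced with 1% DMSO containing 10 μM compound. After 90 min, one plate kept dark and one exposed to 530 or 650 nm LED (30 mW) for 15 min. Plates incubated 72 h, then CCK-8 read at 450 nm. Viability taken relative to dark control. Triplicates (HaCaT six).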

[15] = Dark toxicity in human A549 cells assessed as cell viability at 10 uM under dark condition and measured after 72 hrs by CCK-8 method relative to control; type: cell-based; conditions: read-out: Activity; method in brief: as §3
[16] = Phototoxicity in human A549 cells assessed as cell viability at 10 uM under 530 ot 650nm 30 mW LED light irradiation and measured after 72 hrs by CCK-8 method relative to control; type: functional; conditions: A549, light or radiation study, read-out: Activity; method in brief: as §3
[17] = Dark toxicity in human HeLa cells assessed as cell viability at 10 uM under dark condition and measured after 72 hrs by CCK-8 method relative to control; type: cell-based; conditions: read-out: Activity; method in brief: as §3
[18] = Thermal stability of compound in DMSO-d6 at 37.5 degree C measured before 24 hrs by 1H NMR spectroscopy analysis; type: physicochemical
Method in brief: (§4)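 Compound in DMSO-d6 followed by 1H NMR. Degradation taken from the intensity of three signals (one resiquimod, one BODIPY, and the linkage NH), each relative to the DMSO-d6 internal standard, and the three averaged.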

[19] = Photorelease activity of the compound in aqueous medium assessed as reduction in lamda maximum at 30 uM measured after 1 hr under 525 nm LED light radiation by UV-vis spectroscopy analysis; type: ADME; conditions: buffer
[20] = Thermal stability of compound in DMSO-d6 at 37.5 degree C measured after 2 days by 1H NMR spectroscopy analysis relative to control; type: physicochemical; conditions: 48 h; time 2 day; method in brief: as §4
[21] = Photorelease activity of the compound in DMSO-d6 measured after 1 hr under 532nm YAG laser radiation by 1H NMR spectroscopy analysis relative to control; type: ADME
[22] = Photorelease activity of the compound in aqueous medium at 30 uM measured after 1 hr under dark condition by UV-vis spectroscopy analysis; type: ADME; conditions: buffer
[23] = Thermal stability of compound in DMSO-d6 at 37.5 degree C measured after 3 days by 1H NMR spectroscopy analysis relative to control; type: physicochemical; conditions: 72 h; time 3 day; method in brief: as §4
[24] = Phototoxicity in human HaCaT cells assessed as cell viability at 10 uM under 530 ot 650nm 30 mW LED light irradiation and measured after 72 hrs by CCK-8 method relative to control; type: functional; conditions: light or radiation study, read-out: Activity; method in brief: as §3
[25] = Thermal stability of compound in DMSO-d6 at 37.5 degree C measured after 1 day by 1H NMR spectroscopy analysis relative to control; type: physicochemical; conditions: 24 h; method in brief: as §4
[26] = Photorelease activity of the compound in CH3CN assessed as retention time under 532nm laser light by HPLC analysis; type: physicochemical
[27] = Photorelease activity of the compound in CH3CN at 532nm laser light measured upto 60 mins under argon condition by HPLC analysis relative to control; type: ADME; parameters: dose or concentration left out as unconfirmed; conditions: 1 h
[28] = Photophysical property of the compound assessed as fluorescence quantum yield; type: physicochemical
[29] = Photorelease activity of the compound in CH3CN at 532nm laser light measured upto 60 mins under air condition by HPLC analysis relative to control; type: ADME; parameters: dose or concentration left out as unconfirmed; conditions: 1 h
[30] = Phototoxicity in human HeLa cells assessed as cell viability at 10 uM under 530 ot 650nm 30 mW LED light irradiation and measured after 72 hrs by CCK-8 method relative to control; type: functional; conditions: light or radiation study, read-out: Activity; method in brief: as §3

For `COCCOCCOCCOc1ccc(/C=C/C2=[N+]3C(=C(CO)c4c(C)cc(/C=C/c5ccc(OCCOCCOCCOC)cc5)n4[B-]3(C)C)C(C)=C2)cc1`, the Activity [1] was 2.2%, the Activity [2] was “inactive” and the Activity (AD293 [3]) was “Active; Showed Greater Effect Than Compound 3C”. The Activity [4] was “inactive”, the Activity (RAW264.7 [5]) was “inactive” and the Activity (RAW264.7 [6]) was “inactive”. The Activity (AD293 [7]) was “Non-toxic”, the Activity [8] was “inactive” and the Drug uptake [9] was “Active”. The Activity [10] was “inactive”, the Activity (AD293 [11]) was “inactive” and the Drug uptake [12] was “Active”.
With `CCOCc1nc2c(N)nc3ccccc3c2n1CC(C)(C)O` [RESIQUIMOD] the Activity [13] was “Active”, the Activity (AD293 [3]) was “inactive” and the viability at 72 h, 10 µM [14] was 32%. The viability at 72 h, 10 µM [15] was 19%, the Activity (AD293 [11]) was “inactive” and the viability at 10 µM [16] was 21%. For the same molecule, the viability at 72 h, 10 µM [17] was 4%.
For `CCOCc1nc2c(NC(=O)OCC3=C4C(C)=CC(C)=[N+]4[B-](F)(F)n4c(C)cc(C)c43)nc3ccccc3c2n1CC(C)(C)O`, the Activity [18] was “Not_active”, the Activity [1] was 3.2% and the Activity [19] was “Active”. For the same molecule, the Activity [20] was 22%, the Activity [21] was 100% and the Activity [13] was “Active”. The Activity [22] was “Not_active”, the Activity [23] was 31% and the Activity (AD293 [7]) was “Toxic”. It also gave a viability at 10 µM [24] of 88%, a viability at 72 h, 10 µM [14] of 6% and an Activity [25] of 12%. For the same molecule, the Retention_time [26] was 6.8 min, the viability at 72 h, 10 µM [15] was 19% and the Activity [27] was ~ 77%. For the same molecule, the Activity [28] was 0.809, the Activity [29] was ~ 68% and the viability at 10 µM [30] was 54%. For the same molecule, the viability at 72 h, 10 µM [17] was 2%.
